Reference: ChEMBL document CHEMBL1641402, “Use of experimental design for the optimization of the production of new secondary metabolites by two Penicillium species” (J Nat Prod, 2010)
The source made the active and inactive calls. The calls are words filed in the database; no cut-off is given here.

Tests used:
[1] = system: Mycobacterium tuberculosis; experiment: Antimycobacterial activity against Mycobacterium tuberculosis H37Rv; assay type: functional, organism-based
Pseudomonas aeruginosa = experiment: Antimicrobial activity against Pseudomonas aeruginosa after 24 hrs by broth micro dilution method; assay type: functional
In short: (§1)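 Broth microdilution per NCCLS guidelines: 2-fold serial dilutions in RPMI-1640 buffered to pH 7.5 with 0.165 M MOPS, final 0.5–128 µg/mL. Inocula from 24 h tryptic soy agar cultures at 37 °C, final 10^3/10^4 cells per mL. Kanamycin and polymyxin B as controls. Incubated 24 h at 37 °C, OD 600 nm; MIC is lowest concentration giving complete (90%) growth inhibition.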

HTB-129 = experiment: (§2) Cytotoxicity against human HTB-129 cells after 72 hrs by MTT assay; assay type: functional, cell-based
In short: (§3)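 HTB-129 breast carcinoma cells kept in Leibovitz's L-15 with 2 mM L-glutamine, insulin 0.01 mg/mL, 10% FBS, penicillin/streptomycin, 37 °C in air. Seeded at 1 × 10^5 cells/mL, 24 h before dosing. Compounds in DMSO, serially diluted in medium from 200 to 1.76 µg/mL. Exposure 72 h, then MTT 3 h, DMSO solubilization, read at 570 nm. Viability as percent of untreated controls; IC50 fitted.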

Escherichia coli = experiment: Antimicrobial activity against Escherichia coli after 24 hrs by broth micro dilution method; assay type: functional; in short: as §1
Staphylococcus aureus = experiment: Antimicrobial activity against Staphylococcus aureus after 24 hrs by broth micro dilution method; assay type: functional; in short: as §1
Candida albicans [2] = experiment: Antimicrobial activity against Candida albicans at 8 ug/disk; assay type: functional; details: read-out: IZ
Candida albicans [3] = experiment: Antimicrobial activity against Candida albicans at 40 ug/disk; assay type: functional, organism-based
[4] = as §2; assay type: functional, cell-based; details: HTB-129, 72 h; in short: as §3

C=CC(C)(C)[C@]12C=C(OC)C(=O)N3/C(=C/c4c[nH]cn4)C(=O)N[C@@]31N(OC)c1ccccc12
inhibition [1]: inactive

COc1ccc2c3c1C(=O)CC(C)(C)N3C(=O)[C@@]21C[C@@]2([N+](=O)[O-])CN3CCC[C@@H]3C[C@H]2C1(C)C
inhibition (Pseudomonas aeruginosa): inactive | inhibition (HTB-129): inactive | inhibition [1]: inactive | inhibition (Escherichia coli): inactive | inhibition (Staphylococcus aureus): inactive

COc1ccc2c3c1C(=O)CC(C)(C)N3C(=O)[C@@]21C[C@]2([N+](=O)[O-])CN3CCC[C@@H]3C[C@H]2C1(C)C
inhibition (Pseudomonas aeruginosa): inactive | inhibition (HTB-129): inactive | inhibition [1]: inactive | inhibition (Escherichia coli): inactive | inhibition (Staphylococcus aureus): inactive

C[C@@H]1[C@H](O)[C@@H](C)/C=C/C=C/C=C/C=C/C=C/C=C/C=C/[C@H](O[C@@H]2O[C@H](C)[C@@H](O)[C@H](N)[C@@H]2O)C[C@@H]2O[C@](O)(C[C@@H](O)C[C@@H](O)[C@H](O)CC[C@@H](O)C[C@@H](O)CC(=O)O[C@H]1C)C[C@H](O)[C@H]2C(=O)O [AMPHOTERICIN B]
zone of inhibition at 8 µg/disc (Candida albicans [2]): 20 mm

CC1(C)CC(=O)c2c(ccc3c2NC(=O)[C@]32C[C@@]3([N+](=O)[O-])CN4CCC[C@H]4C[C@@H]3C2(C)C)O1.O=C(O)C(F)(F)F [CITRINALIN A]
inhibition (Candida albicans [3]): inactive | MIC (Pseudomonas aeruginosa): > 32 µg/mL | IC50 [4]: 174 µM | MIC (Escherichia coli): > 32 µg/mL | MIC (Staphylococcus aureus): > 32 µg/mL

CC1(C)CC(=O)c2c(ccc3c2NC(=O)[C@]32C[C@@]3([N+](=O)[O-])CN4CCC[C@@H]4C[C@@H]3C2(C)C)O1.O=C(O)C(F)(F)F [CITRINALINE B]
inhibition (Candida albicans [3]): inactive | MIC (Pseudomonas aeruginosa): > 32 µg/mL | IC50 [4]: 194 µM | MIC (Escherichia coli): > 32 µg/mL | MIC (Staphylococcus aureus): > 32 µg/mL
